Assay results published in ChEMBL document CHEMBL5303300, “EUbOPEN Chemogenomics Library - Multiplex” (2023).
“And” between values parts separate entries of the source, which are not always exact repeats. Identical values can stand only once.

Tested on: U2OS
Test: Multiplex assay against U2OS
Format: toxicity, cell-based
Settings: human, number of replicates 2
How it was run: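 Live cells carried four stains from seeding: Hoechst33342, BioTracker Green Microtubule Cytoskeleton Dye, MitoTracker Red and Annexin V Alexa Fluor 680. They were imaged on a CQ1 microscope at 37°C and 5% CO2 after compound addition. Using CellPathfinder machine-learning gating, cells were split into Hoechst high-intensity objects or normal cells, normal cells into healthy, pyknosed or fragmented nuclei, and pyknosed cells into mitotic or apoptotic; tubulin, mitochondrial-mass and membrane-permeability phenotypes are per cents of healthy-nucleus cells.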

[1] = 12 h, 1 µM, compound concentration 1 uM
[2] = 12 h, 10 µM, compound concentration 10 uM
[3] = 24 h, 1 µM, compound concentration 1 uM
[4] = 24 h, 10 µM, compound concentration 10 uM
[5] = 48 h, 1 µM, compound concentration 1 uM
[6] = 48 h, 10 µM, compound concentration 10 uM

Structure (SMILES): COc1cc(Nc2cnc(C#N)c(O[C@H](C)CN(C)C)n2)ncc1-c1cnn(C)c1
- Population Apoptotic (%) [1]: 100% and 59%
- Population Healthy Nuclei (%) [1]: 63% and 83%
- Population Hoechst High Intensity Objects (%) [1]: 0%
- Population Mitochondria Different-Phenotype (%) [1]: 8% and 2%
- Population Normal (%) [1]: 100%
- Population Pyknosed Nuclei (%) [1]: 10% and 11%
- Population Tubulin-Different-Phenotype (%) [1]: 75% and 63%
- Population Apoptotic (%) [2]: 88% and 56%
- Population Healthy Nuclei (%) [2]: 39% and 74%
- Population Hoechst High Intensity Objects (%) [2]: 0%
- Population Mitochondria Different-Phenotype (%) [2]: 6% and 8%
- Population Normal (%) [2]: 100%
- Population Pyknosed Nuclei (%) [2]: 21% and 15%
- Population Tubulin-Different-Phenotype (%) [2]: 25% and 32%
- Population Apoptotic (%) [3]: 50% and 76%
- Population Healthy Nuclei (%) [3]: 67% and 86%
- Population Hoechst High Intensity Objects (%) [3]: 0%
- Population Membrane Permeable-Phenotype (%) [3]: 0% and 2%
- Population Mitochondria Different-Phenotype (%) [3]: 0%
- Population Mitotic Cells (%) [3]: 50% and 24%
- Population Normal (%) [3]: 100%
- Population Pyknosed Nuclei (%) [3]: 10% and 8%
- Population Tubulin-Different-Phenotype (%) [3]: 81% and 72%
- Population Apoptotic (%) [4]: 87% and 64%
- Population Fragmented Nuclei (%) [4]: 33% and 11%
- Population Healthy Nuclei (%) [4]: 37% and 67%
- Population Hoechst High Intensity Objects (%) [4]: 6% and 2%
- Population Mitochondria Different-Phenotype (%) [4]: 20% and 9%
- Population Mitotic Cells (%) [4]: 12% and 35%
- Population Normal (%) [4]: 93% and 97%
- Population Pyknosed Nuclei (%) [4]: 29% and 20%
- Population Tubulin-Different-Phenotype (%) [4]: 60% and 44%
- Population Apoptotic (%) [5]: 66% and 62%
- Population Healthy Nuclei (%) [5]: 55% and 83%
- Population Hoechst High Intensity Objects (%) [5]: 0%
- Population Membrane Permeable-Phenotype (%) [5]: 2%
- Population Mitochondria Different-Phenotype (%) [5]: 0%
- Population Mitotic Cells (%) [5]: 33% and 37%
- Population Normal (%) [5]: 100% and 99%
- Population Pyknosed Nuclei (%) [5]: 28% and 12%
- Population Tubulin-Different-Phenotype (%) [5]: 94% and 74%
- Population Apoptotic (%) [6]: 100% and 85%
- Population Fragmented Nuclei (%) [6]: 31% and 20%
- Population Healthy Nuclei (%) [6]: 20% and 46%
- Population Hoechst High Intensity Objects (%) [6]: 3% and 0%
- Population Membrane Permeable-Phenotype (%) [6]: 16% and 7%
- Population Mitochondria Different-Phenotype (%) [6]: 16% and 10%
- Population Mitotic Cells (%) [6]: 0% and 14%
- Population Normal (%) [6]: 96% and 99%
- Population Pyknosed Nuclei (%) [6]: 48% and 33%
- Population Tubulin-Different-Phenotype (%) [6]: 50% and 59%

Structure (SMILES): CC(C)S(=O)(=O)c1ccccc1Nc1nc(N[C@@H]2CCCN(CCCCCCCNC(=O)COc3cccc4c3C(=O)N(C3CCC(=O)N(C)C3=O)C4=O)C2)ncc1Cl (some centres undefined)
- Population Apoptotic (%) [1]: 93% and 83%
- Population Healthy Nuclei (%) [1]: 34% and 71%
- Population Hoechst High Intensity Objects (%) [1]: 0%
- Population Mitochondria Different-Phenotype (%) [1]: 8% and 7%
- Population Mitotic Cells (%) [1]: 6% and 16%
- Population Normal (%) [1]: 100%
- Population Pyknosed Nuclei (%) [1]: 22% and 23%
- Population Tubulin-Different-Phenotype (%) [1]: 69% and 61%
- Total Cell Count [1]: 66 and 157
- Population Apoptotic (%) [2]: 85% and 77%
- Population Healthy Nuclei (%) [2]: 48% and 56%
- Population Hoechst High Intensity Objects (%) [2]: 0% and 1%
- Population Membrane Permeable-Phenotype (%) [2]: 80% and 93%
- Population Mitochondria Different-Phenotype (%) [2]: 66% and 54%
- Population Mitotic Cells (%) [2]: 14% and 22%
- Population Normal (%) [2]: 100% and 98%
- Population Pyknosed Nuclei (%) [2]: 22% and 37%
- Population Tubulin-Different-Phenotype (%) [2]: 100%
- Population Apoptotic (%) [3]: 85% and 89%
- Population Fragmented Nuclei (%) [3]: 26% and 13%
- Population Healthy Nuclei (%) [3]: 29% and 51%
- Population Hoechst High Intensity Objects (%) [3]: 1% and 0%
- Population Membrane Permeable-Phenotype (%) [3]: 0% and 6%
- Population Mitochondria Different-Phenotype (%) [3]: 0% and 4%
- Population Mitotic Cells (%) [3]: 14% and 10%
- Population Normal (%) [3]: 98% and 100%
- Population Pyknosed Nuclei (%) [3]: 44% and 34%
- Population Tubulin-Different-Phenotype (%) [3]: 77% and 84%
- Total Cell Count [3]: 62 and 166
- Population Apoptotic (%) [4]: 85% and 93%
- Population Fragmented Nuclei (%) [4]: 8% and 12%
- Population Hoechst High Intensity Objects (%) [4]: 0% and 1%
- Population Membrane Permeable-Phenotype (%) [4]: 50% and 40%
- Population Mitochondria Different-Phenotype (%) [4]: 50% and 64%
- Population Mitotic Cells (%) [4]: 14% and 6%
- Population Normal (%) [4]: 100% and 98%
- Population Pyknosed Nuclei (%) [4]: 84% and 57%
- Population Tubulin-Different-Phenotype (%) [4]: 100% and 68%
- Population Apoptotic (%) [5]: 89% and 93%
- Population Fragmented Nuclei (%) [5]: 19% and 13%
- Population Healthy Nuclei (%) [5]: 29% and 44%
- Population Hoechst High Intensity Objects (%) [5]: 0%
- Population Membrane Permeable-Phenotype (%) [5]: 5% and 9%
- Population Mitochondria Different-Phenotype (%) [5]: 0% and 5%
- Population Mitotic Cells (%) [5]: 10% and 6%
- Population Normal (%) [5]: 100% and 99%
- Population Pyknosed Nuclei (%) [5]: 50% and 41%
- Population Tubulin-Different-Phenotype (%) [5]: 70% and 87%
- Population Apoptotic (%) [6]: 100% and 94%
- Population Fragmented Nuclei (%) [6]: 9% and 10%
- Population Healthy Nuclei (%) [6]: 18% and 14%
- Population Hoechst High Intensity Objects (%) [6]: 4% and 3%
- Population Membrane Permeable-Phenotype (%) [6]: 75% and 62%
- Population Mitochondria Different-Phenotype (%) [6]: 100% and 53%
- Population Mitotic Cells (%) [6]: 0% and 5%
- Population Normal (%) [6]: 95% and 96%
- Population Pyknosed Nuclei (%) [6]: 72% and 75%
- Population Tubulin-Different-Phenotype (%) [6]: 75% and 96%
